The target of assay [1] is T1, D(2) dopamine receptor (Homo sapiens, UniProt P14416). Briefly: In vitro for its ability to displace [3H]- spiperone from cloned human dopamine D2 short receptor expressed in CHO cells. Format: cell-based. An outline of the steps: (§1)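 [3H]Spiperone displacement from cloned human dopamine receptors stably expressed in CHO cells: D2long, D2short, D3 and D4.4 (the D4 line used the D4.4 variant). Ki values were determined.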

The next assay concerns the target T2, D(4) dopamine receptor (Homo sapiens, UniProt P21917).
T2 sequence (P21917 whole entry): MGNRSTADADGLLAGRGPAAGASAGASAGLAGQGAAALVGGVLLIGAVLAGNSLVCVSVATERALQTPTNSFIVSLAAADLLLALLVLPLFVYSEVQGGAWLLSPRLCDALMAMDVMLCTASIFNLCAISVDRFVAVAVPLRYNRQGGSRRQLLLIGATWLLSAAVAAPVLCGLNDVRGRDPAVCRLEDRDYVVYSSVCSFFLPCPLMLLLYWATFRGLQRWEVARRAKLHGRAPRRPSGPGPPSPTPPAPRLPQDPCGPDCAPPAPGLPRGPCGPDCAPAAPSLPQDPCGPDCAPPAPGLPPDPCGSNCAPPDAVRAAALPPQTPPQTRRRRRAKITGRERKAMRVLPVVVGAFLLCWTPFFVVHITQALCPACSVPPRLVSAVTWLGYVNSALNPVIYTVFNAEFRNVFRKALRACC
Briefly: In vitro for its ability to displace [3H]- spiperone from cloned human Dopamine receptor D4 expressed in CHO cells. Type of assay: cell-based. An outline of the steps:
as §1

The next assay deals with D(3) dopamine receptor (Homo sapiens, UniProt P35462). The assay can be described thus: Displacement of [3H]spiperone from human Dopamine receptor D3 expressed in CHO cells. Type of assay: cell-based. The procedure, abridged:
as §1

Another assay concerns the target D(1A) dopamine receptor (Bos taurus, UniProt Q95136). The assay can be described thus: In vitro for its ability to displace [3H]- SCH 23390 from Dopamine receptor D1 in bovine striatal membrane […]. Format: cell-based, Striatum. An outline of the steps: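 D1 affinity was measured with bovine striatal membrane preparations and the D1-selective antagonist [3H]SCH 23390 as radioligand. Ki values were determined.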

Assay [2] concerns the target T1, D(2) dopamine receptor. The assay can be described thus: In vitro for its ability to displace [3H]- spiperone from cloned human dopamine D2 long receptor expressed in CHO cells. Format: cell-based. An outline of the steps: as §1
A short description of assay [3]: In vitro for its ability to displace [3H]- ketanserin from 5-hydroxytryptamine 2 receptor in porcine brain homogenate. Type of assay: tissue-based. The procedure, abridged:
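5-HT2 binding was measured in porcine brain homogenates by displacement of [3H]ketanserine. Ki values were determined.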

Assay [4] concerns the target T1, D(2) dopamine receptor. The assay can be described thus: In vitro for its ability to displace [3H]- spiperone from cloned human Dopamine receptor D2L expressed in CHO cells. Format: cell-based. The procedure, abridged: as §1

SMILES strings stand for the structures.

D(1A) dopamine receptor, sequence (Q95136 whole entry): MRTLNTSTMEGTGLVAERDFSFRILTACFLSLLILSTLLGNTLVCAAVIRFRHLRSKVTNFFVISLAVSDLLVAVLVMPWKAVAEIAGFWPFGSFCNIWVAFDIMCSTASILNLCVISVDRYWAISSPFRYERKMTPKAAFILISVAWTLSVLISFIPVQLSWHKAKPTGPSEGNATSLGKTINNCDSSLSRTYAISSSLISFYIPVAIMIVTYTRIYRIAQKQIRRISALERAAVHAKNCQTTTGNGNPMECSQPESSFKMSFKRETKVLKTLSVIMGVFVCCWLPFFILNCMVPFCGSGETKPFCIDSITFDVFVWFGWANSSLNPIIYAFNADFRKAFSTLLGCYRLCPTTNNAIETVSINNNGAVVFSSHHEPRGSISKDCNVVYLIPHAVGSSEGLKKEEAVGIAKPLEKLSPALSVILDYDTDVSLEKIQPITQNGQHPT
D(3) dopamine receptor, sequence (P35462 whole entry): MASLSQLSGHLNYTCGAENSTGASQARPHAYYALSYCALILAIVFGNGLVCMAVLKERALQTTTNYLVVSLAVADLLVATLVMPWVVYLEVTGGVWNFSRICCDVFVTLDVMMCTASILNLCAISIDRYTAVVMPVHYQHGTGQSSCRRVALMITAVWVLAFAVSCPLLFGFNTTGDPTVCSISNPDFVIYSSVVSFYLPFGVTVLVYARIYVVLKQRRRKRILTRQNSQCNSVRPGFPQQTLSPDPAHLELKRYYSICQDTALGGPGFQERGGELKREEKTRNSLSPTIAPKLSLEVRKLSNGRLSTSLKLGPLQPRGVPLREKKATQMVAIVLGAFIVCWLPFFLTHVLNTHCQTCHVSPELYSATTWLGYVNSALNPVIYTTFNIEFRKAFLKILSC
T1 sequence (P14416 whole entry): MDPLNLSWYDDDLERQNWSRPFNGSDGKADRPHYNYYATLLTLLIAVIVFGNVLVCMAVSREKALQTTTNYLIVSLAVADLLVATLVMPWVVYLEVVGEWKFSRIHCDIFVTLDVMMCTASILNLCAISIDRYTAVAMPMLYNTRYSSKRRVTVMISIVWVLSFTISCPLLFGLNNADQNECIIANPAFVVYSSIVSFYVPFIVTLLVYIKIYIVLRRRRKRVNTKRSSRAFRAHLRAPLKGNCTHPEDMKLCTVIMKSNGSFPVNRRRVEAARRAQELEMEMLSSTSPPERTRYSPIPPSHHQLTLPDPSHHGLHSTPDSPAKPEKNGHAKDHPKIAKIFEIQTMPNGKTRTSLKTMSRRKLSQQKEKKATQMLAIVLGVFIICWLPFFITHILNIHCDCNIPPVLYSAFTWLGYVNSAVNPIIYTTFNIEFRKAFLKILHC

With `COc1ccc(Br)cc1C1=N[C@@H](CN2CCN(c3ccccc3)CC2)CO1` (stereo in doubt), the Ki on D(2) dopamine receptor [1] was determined as 110 nM; on D(4) dopamine receptor it was 390 nM; at D(3) dopamine receptor it was 1000 nM; on D(1A) dopamine receptor it was 2000 nM; on D(2) dopamine receptor [2], 400 nM.

For `COc1ccc(Br)cc1C1=N[C@@H](CN2CCN(c3ccccc3)CC2)[C@@H](C)O1` (stereo in doubt), the inhibition constant Ki on D(2) dopamine receptor [1] came out at 18000 nM; on D(4) dopamine receptor it was 3300 nM; at D(3) dopamine receptor it was 10000 nM; on D(1A) dopamine receptor, 480 nM; at D(2) dopamine receptor [2], 21000 nM.

On to `c1ccc(C2=NC[C@H](CN3CCN(c4ccccc4)CC3)N2)cc1` (stereo in doubt), for which the Ki turned out to be 10000 nM on D(2) dopamine receptor [1], 9000 nM at D(3) dopamine receptor and 14000 nM at D(2) dopamine receptor [2].

For `c1ccc(C2=N[C@@H](CN3CCN(c4ccccc4)CC3)CS2)cc1` (stereo in doubt), the Ki on D(2) dopamine receptor [1] is 720 nM; on D(4) dopamine receptor it was 1200 nM; on D(3) dopamine receptor it was 1200 nM; on D(1A) dopamine receptor, 4500 nM; on D(2) dopamine receptor [2] it was 1100 nM.

Consider `C[C@@H]1OC(c2ccccc2)=N[C@H]1CN1CCN(c2ccccc2)CC1` (stereo in doubt), for which the Ki on D(2) dopamine receptor [1] amounted to 320 nM; on D(4) dopamine receptor, 440 nM; on D(3) dopamine receptor, 710 nM; on D(1A) dopamine receptor, 2000 nM; on D(2) dopamine receptor [2] it was 820 nM.

Regarding `c1ccc(C2=N[C@@H](CN3CCN(c4ccccc4)CC3)CO2)cc1` (stereo in doubt), the inhibition constant (Ki) at D(2) dopamine receptor [1] came out at 330 nM; on D(4) dopamine receptor, 410 nM; at D(3) dopamine receptor, 690 nM; at D(1A) dopamine receptor it was 4000 nM; on D(2) dopamine receptor [2], 690 nM.

As for `c1ccc(C2=N[C@@H](CN3CCN(c4ccccc4)CC3)CO2)cc1` (stereo in doubt; 4a), the Ki stood at 1100 nM on D(2) dopamine receptor [1]; 340 nM at D(4) dopamine receptor; 3300 nM on D(3) dopamine receptor; 9700 nM at D(1A) dopamine receptor; 1700 nM on D(2) dopamine receptor [2].

Consider `C[C@@H]1OC(c2ccccc2)=N[C@H]1CN1CCN(c2ccccc2)CC1` (stereo in doubt; 4b), for which the inhibitory constant (Ki) at D(2) dopamine receptor [1] was found to be 1900 nM; at D(4) dopamine receptor it was 700 nM; on D(3) dopamine receptor, 2700 nM; on D(1A) dopamine receptor it was 20000 nM; at D(2) dopamine receptor [2], 3200 nM.

Turning to `COc1ccc(Br)cc1C1=N[C@@H](CN2CCN(c3ccccc3)CC2)CO1` (stereo in doubt; 4c), the Ki turned out to be 900 nM on D(2) dopamine receptor [1]; 1600 nM at D(4) dopamine receptor; 5200 nM on D(3) dopamine receptor; 9000 nM on D(1A) dopamine receptor; 2200 nM at D(2) dopamine receptor [2].

Turning to `COc1ccc(Br)cc1C1=N[C@@H](CN2CCN(c3ccccc3)CC2)[C@@H](C)O1` (stereo in doubt; 4d), the Ki is 2400 nM at D(2) dopamine receptor [1]; 290 nM on D(4) dopamine receptor; 2500 nM at D(3) dopamine receptor; 3500 nM on D(1A) dopamine receptor; 3700 nM at D(2) dopamine receptor [2].

Regarding `c1ccc(C2=NC[C@H](CN3CCN(c4ccccc4)CC3)N2)cc1` (stereo in doubt; 4e), the Ki is 11000 nM on D(2) dopamine receptor [1]; 870 nM in assay [3]; 7100 nM at D(3) dopamine receptor; 10000 nM at D(2) dopamine receptor [4]; 12000 nM on D(1A) dopamine receptor.

Consider `c1ccc(C2=N[C@@H](CN3CCN(c4ccccc4)CC3)CS2)cc1` (stereo in doubt; 4f), for which the Ki on D(2) dopamine receptor [1] is 1100 nM; at D(4) dopamine receptor, 1800 nM; at D(3) dopamine receptor (cho), 1200 nM; on D(1A) dopamine receptor it was 16000 nM; on D(2) dopamine receptor [2], 1500 nM.

One may read the Ki as the equilibrium dissociation constant of an inhibitor or competing ligand from its target.

Source of the values: ChEMBL document CHEMBL1134812, “Benzamide bioisosteres incorporating dihydroheteroazole substructures: EPC synthesis and SAR leading to a selective dopamine D4 receptor partial agonist (FAUC 179)” (Bioorg Med Chem Lett, 2001).
